Measurements reported in ChEMBL document CHEMBL1125720, “Long-acting dihydropyridine calcium antagonists. 6. Structure-activity relationships around 4-(2,3-dichlorophenyl)-3-(ethoxycarbonyl)-2-[(2-hydroxyethoxy)methyl]-5 -(methoxycarbonyl)-6-methyl-1,4-dihydropyridine” (J Med Chem, 1991).

Experiments:
[1] = species: Rattus norvegicus; test: Evaluated for the negative logarithm of the molar concentration required to block [Ca2+] induced contraction of K+ depolarized rat aorta by 50%.; format: functional
In short: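 Rat aorta depolarized with potassium, then contracted by adding calcium. Read-out is the molar concentration that inhibits the calcium-induced contraction by 50%, reported as pIC50.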

[2] = Selectivity index calculated as the ratio of Calcium pIC50 to that of negative inotropy IC25; format: functional
[3] = species: Cavia porcellus; test: Evaluated for the negative ionotropy logarithm of the molar concentration required to depress contraction in the Langendorff-perfused guinea pig heart by 25%; format: functional
In short: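 Negative inotropy measured in vitro in a Langendorff-perfused guinea pig heart. Read-out is the molar concentration that depresses contraction by 25%, reported as pIC25.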

[4] = Compound was evaluated for the plasma half-life to investigate its pharmacokinetic profile in dogs after intravenous administration.; format: ADME, organism-based, Canis lupus familiaris; details: dog
[5] = Compound was evaluated for the plasma clearance to investigate its pharmacokinetic profile in dogs after intravenous administration.; format: ADME, organism-based, Canis lupus familiaris; details: dog
[6] = Compound was evaluated for the volume of distribution to investigate its pharmacokinetic profile in dogs after intravenous administration.; format: ADME, organism-based, Canis lupus familiaris; details: dog, in vivo, read-out: Volume of distribution

| SMILES | IC50 [1] [nM] | Selectivity index [2] | pIC25 [3] | half-life [4] [h] | clearance [5] [mL/min/kg] | Vd [6] [L/kg] |
| --- | --- | --- | --- | --- | --- | --- |
| CCO/C(O)=C1\C(COCC(C)(O)CNc2ncccn2)=NC(C)=C(C(=O)OC)C1c1cccc(Cl)c1Cl (configuration not stated) | 39.8 | 2 | 7.1 |  |  |  |
| COC(=O)C1=C(C)NC(C)=C(C(=O)OC)C1c1ccccc1[N+](=O)[O-] [NIFEDIPINE] |  | 8 | 7.5 |  |  |  |
| CCO/C(O)=C1\C(COCC(C)(C)O)=NC(C)=C(C(=O)OC)C1c1cccc(Cl)c1Cl (configuration not stated) | 6.31 | 10 | 7.2 |  |  |  |
| CCO/C(O)=C1\C(COCC(O)CO)=NC(C)=C(C(=O)OC)C1c1cccc(Cl)c1Cl (configuration not stated) | 15.8 | 8 | 6.9 |  |  |  |
| CCO/C(O)=C1\C(COCC(C)(O)CO)=NC(C)=C(C(=O)OC)C1c1cccc(Cl)c1Cl (configuration not stated) | 25.1 | 4 | 7 |  |  |  |
| CCO/C(O)=C1\C(COCC(C)(O)Cn2cncn2)=NC(C)=C(C(=O)OC)C1c1cccc(Cl)c1Cl (configuration not stated) | 20 | 3 | 7.2 |  |  |  |
| CCCOCC1=C(C(=O)OCC)C(c2cccc(Cl)c2Cl)/C(=C(\O)OC)C(C)=N1 (configuration not stated) | 31.6 | 20 | 6.2 |  |  |  |
| CCO/C(O)=C1\C(COCC(C)(O)CSc2ncccn2)=NC(C)=C(C(=O)OC)C1c1cccc(Cl)c1Cl (configuration not stated) | 25.1 | 1.6 | 7.4 |  |  |  |
| CCO/C(O)=C1\C(COCC(C)(O)Cc2ccccn2)=NC(C)=C(C(=O)OC)C1c1cccc(Cl)c1Cl (configuration not stated) | 63.1 | 2 | 7.5 |  |  |  |
| CCO/C(O)=C1\C(COCCO)=NC(C)=C(C(=O)OC)C1c1cccc(Cl)c1Cl (configuration not stated) | 3.98 | 10 | 7.4 | 7.3 | 9.6 | 6 |
| CCO/C(O)=C1\C(COCC(C)(O)CN)=NC(C)=C(C(=O)OC)C1c1cccc(Cl)c1Cl (configuration not stated) | 158 | 2 | 6.5 |  |  |  |
| CCO/C(O)=C1\C(COCC(C)O)=NC(C)=C(C(=O)OC)C1c1cccc(Cl)c1Cl (configuration not stated) | 15.8 | 3 | 7.3 |  |  |  |
| CCO/C(O)=C1\C(COCC(C)(O)c2ccco2)=NC(C)=C(C(=O)OC)C1c1cccc(Cl)c1Cl (configuration not stated) | 15.8 | 16 | 6.6 |  |  |  |
| CCO/C(O)=C1\C(COCCOC)=NC(C)=C(C(=O)OC)C1c1cccc(Cl)c1Cl (configuration not stated) | 31.6 | 30 | 6 |  |  |  |
| CCO/C(O)=C1\C(COCC(C)(O)Cn2ccnc2)=NC(C)=C(C(=O)OC)C1c1cccc(Cl)c1Cl (configuration not stated) | 39.8 | 1.6 | 7.2 |  |  |  |
